Experimental findings from BindingDB's records for doi:10.1021/acs.jmedchem.0c02249 (Lundbeck Research Usa, 2021) are described below.

The target in experiment [1] is T1, P2X purinoceptor 7 (Rattus norvegicus, UniProt Q64663).
T1 sequence (Q64663 whole entry): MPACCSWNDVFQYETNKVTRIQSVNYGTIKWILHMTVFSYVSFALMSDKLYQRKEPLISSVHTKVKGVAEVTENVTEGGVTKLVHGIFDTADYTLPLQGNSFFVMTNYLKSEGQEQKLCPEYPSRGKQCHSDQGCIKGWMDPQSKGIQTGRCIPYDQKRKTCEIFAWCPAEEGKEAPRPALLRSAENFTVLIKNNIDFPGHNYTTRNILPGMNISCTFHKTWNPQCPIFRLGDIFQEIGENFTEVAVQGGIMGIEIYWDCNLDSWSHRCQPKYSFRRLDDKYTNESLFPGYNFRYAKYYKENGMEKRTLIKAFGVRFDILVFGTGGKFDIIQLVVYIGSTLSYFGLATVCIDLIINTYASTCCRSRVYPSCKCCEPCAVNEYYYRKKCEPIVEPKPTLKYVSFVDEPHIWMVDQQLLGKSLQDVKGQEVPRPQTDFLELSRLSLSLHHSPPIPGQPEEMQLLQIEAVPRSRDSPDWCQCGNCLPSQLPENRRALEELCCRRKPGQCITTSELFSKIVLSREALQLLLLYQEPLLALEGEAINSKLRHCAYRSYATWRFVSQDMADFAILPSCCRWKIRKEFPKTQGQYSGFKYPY
In words: Antagonist activity at rat P2X7 receptor expressed in HEK293 cells assessed as inhibition of BzATP-induced calcium-flux measured after 60 mins by FLIPR analysis. Put shortly:
(§1)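 Stable rat or mouse P2X7 HEK293 cells in HBSS/20 mM HEPES/2.5 mM probenecid/0.05% BSA, pH 7.4, were loaded with Fluo-4 NW (37 °C 30 min, RT 30 min). After 30 min at RT, calcium fluorescence was read by FLIPR; n ≥ 3.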

Experiment [2] concerns the target T1, P2X purinoceptor 7. Put plainly: Displacement of [3H]-A-804598 from rat P2X7 receptor expressed in HEK293 cell membrane by in vitro binding assay. For orientation: Loss of bound radioactivity is the signal in a displacement assay; it reports binding, not function.
Experiment [3] addresses T2, P2X purinoceptor 7 (Mus musculus, UniProt Q9Z1M0).
T2 sequence (Q9Z1M0 whole entry): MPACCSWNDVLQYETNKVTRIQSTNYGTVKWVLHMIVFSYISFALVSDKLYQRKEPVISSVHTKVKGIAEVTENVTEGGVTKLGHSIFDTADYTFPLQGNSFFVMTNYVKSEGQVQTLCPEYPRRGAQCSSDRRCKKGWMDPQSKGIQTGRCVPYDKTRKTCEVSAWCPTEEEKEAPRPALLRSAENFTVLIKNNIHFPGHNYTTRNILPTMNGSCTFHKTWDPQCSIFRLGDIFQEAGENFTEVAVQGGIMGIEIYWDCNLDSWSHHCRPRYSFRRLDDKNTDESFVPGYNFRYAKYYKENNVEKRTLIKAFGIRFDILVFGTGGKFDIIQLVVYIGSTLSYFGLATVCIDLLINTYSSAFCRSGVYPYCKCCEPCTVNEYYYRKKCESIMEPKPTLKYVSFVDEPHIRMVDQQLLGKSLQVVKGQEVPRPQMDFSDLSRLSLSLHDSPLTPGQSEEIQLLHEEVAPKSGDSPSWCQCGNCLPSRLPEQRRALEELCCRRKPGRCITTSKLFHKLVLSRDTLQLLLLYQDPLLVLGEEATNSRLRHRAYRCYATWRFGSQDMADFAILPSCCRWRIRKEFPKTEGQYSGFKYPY
Put plainly: Antagonist activity at mouse P2X7 receptor expressed in HEK293 cells assessed as inhibition of BzATP-induced calcium-flux measured after 60 mins by FLIPR analysis. The method in brief:
as §1

Experiment [4] concerns the target T3, P2X purinoceptor 7 (Homo sapiens, UniProt Q99572).
T3 sequence (Q99572 whole entry): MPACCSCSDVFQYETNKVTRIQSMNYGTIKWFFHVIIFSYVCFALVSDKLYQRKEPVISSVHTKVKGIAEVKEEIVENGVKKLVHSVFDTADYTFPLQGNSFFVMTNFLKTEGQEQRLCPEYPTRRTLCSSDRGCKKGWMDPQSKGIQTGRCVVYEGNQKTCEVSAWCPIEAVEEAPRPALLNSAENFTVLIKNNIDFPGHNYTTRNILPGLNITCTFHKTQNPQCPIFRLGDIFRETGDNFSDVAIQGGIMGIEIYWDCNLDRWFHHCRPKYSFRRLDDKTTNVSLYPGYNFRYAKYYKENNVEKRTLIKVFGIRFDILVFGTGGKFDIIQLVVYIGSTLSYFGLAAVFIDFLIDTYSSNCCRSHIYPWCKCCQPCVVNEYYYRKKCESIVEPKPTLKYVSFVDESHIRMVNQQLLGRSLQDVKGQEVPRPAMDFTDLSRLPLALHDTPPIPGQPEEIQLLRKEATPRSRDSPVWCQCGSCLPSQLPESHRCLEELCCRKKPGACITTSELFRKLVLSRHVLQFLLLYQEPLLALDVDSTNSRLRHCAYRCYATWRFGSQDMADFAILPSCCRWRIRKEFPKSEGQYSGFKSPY
Put plainly: Antagonist activity at human P2X7 receptor expressed in HEK293 cells assessed as inhibition of BzATP-induced calcium-flux measured after 60 mins by FLIPR analysis.

One may read the IC50 as the point on the concentration scale where inhibition reaches its midpoint. Usually Ki stands for a dissociation constant, usually derived from enzyme kinetics or from competition with a known ligand. Low readings indicate a stronger hold on the target, high ones a looser hold on the target. As for `CCOc1ccc(Nc2ccc(/C(=C3C=C/C(=[N+](/CC)Cc4cccc(S(=O)(=O)[O-])c4)C=C/3C)c3ccc(N(CC)Cc4cccc(S(=O)(=O)O)c4)cc3C)cc2)cc1` [E133], the figures for the 50% inhibitory concentration (IC50) in experiment [1], in experiment [3] and in experiment [4] were 200 nM, 1300 nM and 5.8 µM, respectively. The compound also had a Ki in experiment [2] of 1000 nM.
